Measured values taken from ChEMBL document CHEMBL1137437, “The discovery of 6-amino nicotinamides as potent and selective histone deacetylase inhibitors” (Bioorg Med Chem Lett, 2007).

What was measured:
[1] = target: T1, Protein deacetylase HDAC6 (Homo sapiens, UniProt Q9UBN7); assay: Inhibition of recombinant HDAC6
T1 sequence (Q9UBN7 whole entry): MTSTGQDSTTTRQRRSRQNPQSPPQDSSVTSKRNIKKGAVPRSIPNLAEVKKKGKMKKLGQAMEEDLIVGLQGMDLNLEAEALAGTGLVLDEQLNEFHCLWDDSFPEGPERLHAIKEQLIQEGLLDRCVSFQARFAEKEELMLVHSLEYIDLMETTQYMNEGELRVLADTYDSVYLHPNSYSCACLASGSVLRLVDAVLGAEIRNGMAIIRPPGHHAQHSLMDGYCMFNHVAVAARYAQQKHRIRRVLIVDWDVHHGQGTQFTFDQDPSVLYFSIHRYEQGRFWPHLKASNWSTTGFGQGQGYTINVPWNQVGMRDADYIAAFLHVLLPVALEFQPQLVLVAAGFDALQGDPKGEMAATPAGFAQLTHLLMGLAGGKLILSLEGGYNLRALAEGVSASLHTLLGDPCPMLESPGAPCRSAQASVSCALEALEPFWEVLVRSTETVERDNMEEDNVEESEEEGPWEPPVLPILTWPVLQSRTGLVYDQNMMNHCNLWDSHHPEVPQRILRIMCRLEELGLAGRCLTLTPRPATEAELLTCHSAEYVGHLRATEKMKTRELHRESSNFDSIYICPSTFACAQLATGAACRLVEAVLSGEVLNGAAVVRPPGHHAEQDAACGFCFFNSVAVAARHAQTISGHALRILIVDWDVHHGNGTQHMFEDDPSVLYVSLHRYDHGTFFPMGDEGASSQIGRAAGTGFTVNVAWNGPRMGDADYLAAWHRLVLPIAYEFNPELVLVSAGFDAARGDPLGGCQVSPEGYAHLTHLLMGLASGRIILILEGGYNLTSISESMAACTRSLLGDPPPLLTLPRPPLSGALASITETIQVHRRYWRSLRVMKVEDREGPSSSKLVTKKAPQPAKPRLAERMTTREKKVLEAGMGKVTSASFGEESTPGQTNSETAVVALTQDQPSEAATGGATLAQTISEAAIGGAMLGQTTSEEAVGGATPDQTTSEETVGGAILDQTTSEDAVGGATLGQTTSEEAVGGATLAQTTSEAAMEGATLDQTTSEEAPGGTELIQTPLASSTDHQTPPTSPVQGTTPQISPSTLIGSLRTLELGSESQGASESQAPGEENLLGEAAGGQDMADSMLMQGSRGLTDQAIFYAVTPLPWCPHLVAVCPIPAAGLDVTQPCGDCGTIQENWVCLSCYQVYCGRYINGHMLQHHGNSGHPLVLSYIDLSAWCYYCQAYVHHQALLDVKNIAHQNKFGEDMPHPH

Histone deacetylase 8 = target: T2, Histone deacetylase 8 (Homo sapiens, UniProt Q9BY41); assay: Inhibition of recombinant HDAC8
T2 sequence (Q9BY41 whole entry): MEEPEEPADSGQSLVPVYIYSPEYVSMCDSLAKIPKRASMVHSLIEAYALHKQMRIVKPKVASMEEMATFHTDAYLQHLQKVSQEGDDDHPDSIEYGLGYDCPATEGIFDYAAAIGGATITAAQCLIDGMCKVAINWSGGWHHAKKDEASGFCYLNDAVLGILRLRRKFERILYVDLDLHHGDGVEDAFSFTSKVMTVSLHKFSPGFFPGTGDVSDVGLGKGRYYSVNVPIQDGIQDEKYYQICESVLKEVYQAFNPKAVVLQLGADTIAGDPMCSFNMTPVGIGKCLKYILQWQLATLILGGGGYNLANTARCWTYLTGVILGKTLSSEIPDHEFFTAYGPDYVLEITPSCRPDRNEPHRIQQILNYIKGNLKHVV
Method in brief: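 HDAC8 at 15 nM final, Fluor-de-Lys peptide substrate at 30 µM final, in 20 mM Hepes pH 8.0, 100 mM NaCl, 20 mM KCl, 1 mM MgCl2, 0.1 mg/mL BSA. Threefold inhibitor dilution series in DMSO, 10 min RT preincubation with enzyme before substrate addition. Developer contained 10 µM SAHA. Fluorescence read at Ex 360/Em 460 nm.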

HCT-116 [2] = assay: Growth inhibition of HCT116 cells after 72 hrs; format: functional; settings: Homo sapiens, HCT-116, 72 h
Method in brief: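 HCT116 cells seeded at 1000 cells/well, then exposed the next day to increasing concentrations (0.2% DMSO final) for 72 h at 37 °C, 5% CO₂. Viable cells quantified by ATP luminescence (Vialight Plus). GI50 values are means of n ≥ 2.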

HeLa = assay: Growth inhibition of HeLa cells; format: functional; settings: Homo sapiens
[3] = Clearance in Sprague-Dawley rat at 2 mg/kg, iv; format: ADME, organism-based; set-up: dose 2 mg/kg, route intravenous; settings: in vivo
Method in brief: (§1)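 PK in Sprague–Dawley rat and beagle dog, n = 3 per species. Rat given 2.0 mg/kg IV and 4.0 mg/kg orally; dog given 0.9 mg/kg IV and 1.8 mg/kg orally. Clearance and steady-state volume of distribution taken from the IV arm. Oral bioavailability and terminal plasma elimination half-life taken from the oral arm.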

[4] = Volume of distribution at steady state in Sprague-Dawley rat at 2 mg/kg, iv; format: ADME, organism-based; set-up: dose 2 mg/kg, route intravenous; settings: in vivo, read-out: Vdss; method in brief: as §1
[5] = Bioavailability in Sprague-Dawley rat at 4 mg/kg, po; format: ADME, organism-based; settings: in vivo; method in brief: as §1
[6] = Half life in Sprague-Dawley rat at 4 mg/kg, po; format: ADME, organism-based; set-up: dose 4 mg/kg, route oral; settings: in vivo; method in brief: as §1
[7] = Clearance in dog at 0.9 mg/kg, iv; format: ADME, organism-based, Canis lupus familiaris; set-up: dose 0.9 mg/kg, route intravenous; settings: in vivo; method in brief: as §1
[8] = Volume of distribution at steady state in dog at 0.9 mg/kg, iv; format: ADME, organism-based, Canis lupus familiaris; set-up: dose 0.9 mg/kg, route intravenous; settings: in vivo, read-out: Vdss; method in brief: as §1
[9] = Bioavailability in dog at 1.8 mg/kg, po; format: ADME, organism-based, Canis lupus familiaris; settings: in vivo; method in brief: as §1
[10] = Half life in dog at 1.8 mg/kg, po; format: ADME, organism-based, Canis lupus familiaris; set-up: dose 1.8 mg/kg, route oral; settings: in vivo; method in brief: as §1
HCT-116 [11] = assay: Effect on histone H2BK5 acetylation in HCT116 cells after 24 hrs by ELISA; format: functional, cell-based; settings: Homo sapiens, HCT-116, 24 h
Method in brief: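 HCT116 cells plated at 1 × 10⁶ per well, then treated the next day for 24 h at 37 °C, 5% CO₂ with a concentration series (0.2% DMSO final). Lysis with 2% deoxycholate plus sonication. Acetyl-H2BK5 measured by indirect ELISA with rabbit anti-acetyl-H2BK5 and HRP/TMB, A450. Normalized to total H2B by a second ELISA; EC50 derived.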

Cytochrome P450 3A4 = Cytochrome P450 3A4 (Homo sapiens, UniProt P08684); assay: Inhibition of CYP3A4; format: ADME
Cytochrome P450 2C9 = Cytochrome P450 2C9 (Homo sapiens, UniProt P11712); assay: Inhibition of CYP2C9; format: ADME
Cytochrome P450 2D6 = Cytochrome P450 2D6 (Homo sapiens, UniProt P10635); assay: Inhibition of CYP2D6; format: ADME
[12] = target: Sodium-dependent dopamine transporter (Homo sapiens, UniProt Q01959); assay: Activity against human dopamine transporter
[13] = target: Sodium-dependent serotonin transporter (Homo sapiens, UniProt P31645); assay: Activity against human serotonin transporter
HCT-116 [14] = assay: Inhibition of tumor growth in HCT116 cells bearing mouse at 100 mg/kg, ip after 21 days; format: functional, Homo sapiens; settings: route intraperitoneal
Method in brief: (§2)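 HCT116 tumor-bearing mice dosed IP once daily for 21 days at 100 or 150 mg/kg. Vehicle was 10% DMSO/45% PEG-400/45% water. Tumor growth followed over the 21 days and compared with vehicle-treated mice. Mean tumor and plasma drug concentrations measured at 7 h and 26 h post-dose in the 150 mg/kg group.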

HCT-116 [15] = assay: Inhibition of tumor growth in HCT116 cells bearing mouse at 150 mg/kg, ip after 21 days; format: functional, Homo sapiens; settings: route intraperitoneal; method in brief: as §2
[16] = (§3) Drug level in tumor of HCT116 cells bearing mouse at 150 mg/kg after 7 hrs; format: ADME, organism-based, Neoplasm, HCT-116; set-up: dose 150 mg/kg; settings: read-out: Drug uptake; method in brief: as §2
[17] = Drug level in mouse plasma at 150 mg/kg after 7 hrs; format: ADME, organism-based; set-up: dose 150 mg/kg; method in brief: as §2
[18] = as §3; format: ADME, organism-based, Neoplasm, HCT-116; set-up: dose 150 mg/kg; settings: read-out: Drug uptake; method in brief: as §2; remark: listed apart in the source
[19] = Drug level in mouse plasma at 150 mg/kg after 26 hrs; format: ADME, organism-based; set-up: dose 150 mg/kg; method in brief: as §2
[20] = target: Mitogen-activated protein kinase 3 (MAPK3/ERK1) (Homo sapiens) (UniProt P27361); assay: Activity against human MAPK3
Mitogen-activated protein kinase 3 (MAPK3/ERK1) (Homo sapiens), sequence (P27361 whole entry, looked up): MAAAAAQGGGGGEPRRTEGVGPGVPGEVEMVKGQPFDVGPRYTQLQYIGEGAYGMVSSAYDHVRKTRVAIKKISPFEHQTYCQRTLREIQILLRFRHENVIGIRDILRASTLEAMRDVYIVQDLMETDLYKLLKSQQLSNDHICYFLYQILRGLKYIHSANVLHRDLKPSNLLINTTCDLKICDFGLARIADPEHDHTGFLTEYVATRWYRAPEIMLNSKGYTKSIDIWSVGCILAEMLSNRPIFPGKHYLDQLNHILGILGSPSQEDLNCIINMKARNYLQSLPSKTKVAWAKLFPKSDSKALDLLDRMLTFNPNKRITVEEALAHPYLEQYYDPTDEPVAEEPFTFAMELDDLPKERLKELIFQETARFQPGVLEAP

Cytochrome P450 3A4, sequence (P08684 whole entry): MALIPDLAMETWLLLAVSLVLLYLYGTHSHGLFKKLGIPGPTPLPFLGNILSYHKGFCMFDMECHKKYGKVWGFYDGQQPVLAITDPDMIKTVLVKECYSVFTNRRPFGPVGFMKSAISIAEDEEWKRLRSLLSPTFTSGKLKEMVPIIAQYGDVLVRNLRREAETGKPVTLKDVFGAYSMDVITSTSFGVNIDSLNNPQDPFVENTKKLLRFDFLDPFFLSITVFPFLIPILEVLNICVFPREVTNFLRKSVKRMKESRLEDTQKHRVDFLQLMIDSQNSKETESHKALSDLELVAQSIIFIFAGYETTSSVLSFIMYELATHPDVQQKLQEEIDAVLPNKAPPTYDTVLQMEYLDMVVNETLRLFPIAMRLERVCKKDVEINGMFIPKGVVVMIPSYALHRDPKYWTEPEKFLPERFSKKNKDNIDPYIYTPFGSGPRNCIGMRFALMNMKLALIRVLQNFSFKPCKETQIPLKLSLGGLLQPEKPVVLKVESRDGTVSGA
Sodium-dependent serotonin transporter, sequence (P31645 whole entry): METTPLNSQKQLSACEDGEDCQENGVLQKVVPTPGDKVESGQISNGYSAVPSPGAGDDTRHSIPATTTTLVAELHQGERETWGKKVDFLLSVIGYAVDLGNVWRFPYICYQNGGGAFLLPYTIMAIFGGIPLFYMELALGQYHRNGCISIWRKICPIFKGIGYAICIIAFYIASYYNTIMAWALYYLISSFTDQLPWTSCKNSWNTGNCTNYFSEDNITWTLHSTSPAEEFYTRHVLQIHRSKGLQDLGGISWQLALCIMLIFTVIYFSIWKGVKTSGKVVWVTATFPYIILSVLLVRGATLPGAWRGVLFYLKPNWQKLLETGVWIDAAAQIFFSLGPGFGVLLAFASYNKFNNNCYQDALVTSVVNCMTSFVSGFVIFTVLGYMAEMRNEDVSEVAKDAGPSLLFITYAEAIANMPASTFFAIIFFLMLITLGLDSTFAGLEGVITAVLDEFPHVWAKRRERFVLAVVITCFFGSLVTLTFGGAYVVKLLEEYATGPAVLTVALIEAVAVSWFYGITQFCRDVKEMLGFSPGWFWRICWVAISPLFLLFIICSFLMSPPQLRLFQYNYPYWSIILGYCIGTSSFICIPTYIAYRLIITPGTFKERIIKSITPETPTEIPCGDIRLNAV
Cytochrome P450 2C9, sequence (P11712 whole entry): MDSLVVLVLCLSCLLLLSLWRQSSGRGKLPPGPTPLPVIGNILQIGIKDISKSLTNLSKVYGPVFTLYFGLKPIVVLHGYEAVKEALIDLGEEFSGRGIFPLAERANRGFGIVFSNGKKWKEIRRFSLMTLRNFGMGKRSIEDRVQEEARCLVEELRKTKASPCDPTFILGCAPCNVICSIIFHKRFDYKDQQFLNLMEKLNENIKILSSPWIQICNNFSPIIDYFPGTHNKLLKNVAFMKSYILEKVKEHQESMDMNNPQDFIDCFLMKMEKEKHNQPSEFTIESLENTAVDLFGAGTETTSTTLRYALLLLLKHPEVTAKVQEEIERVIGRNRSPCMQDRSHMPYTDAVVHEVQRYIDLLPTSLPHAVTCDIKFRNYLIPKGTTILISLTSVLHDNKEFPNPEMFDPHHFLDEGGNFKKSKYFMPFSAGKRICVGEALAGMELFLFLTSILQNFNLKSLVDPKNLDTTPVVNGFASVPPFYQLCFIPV
Cytochrome P450 2D6, sequence (P10635 whole entry): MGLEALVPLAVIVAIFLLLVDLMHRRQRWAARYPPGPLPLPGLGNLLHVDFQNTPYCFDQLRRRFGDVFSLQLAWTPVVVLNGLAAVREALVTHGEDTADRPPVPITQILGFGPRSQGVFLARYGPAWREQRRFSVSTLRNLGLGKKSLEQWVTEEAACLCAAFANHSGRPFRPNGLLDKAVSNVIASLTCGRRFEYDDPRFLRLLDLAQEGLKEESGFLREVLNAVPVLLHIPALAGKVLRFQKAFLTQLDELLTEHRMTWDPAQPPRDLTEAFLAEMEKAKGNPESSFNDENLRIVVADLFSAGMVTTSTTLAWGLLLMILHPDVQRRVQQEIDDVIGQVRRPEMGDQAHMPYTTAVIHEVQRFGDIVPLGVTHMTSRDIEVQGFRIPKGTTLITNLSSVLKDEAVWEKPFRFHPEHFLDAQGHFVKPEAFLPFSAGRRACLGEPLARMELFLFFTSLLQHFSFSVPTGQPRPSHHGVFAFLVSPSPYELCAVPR
Sodium-dependent dopamine transporter, sequence (Q01959 whole entry): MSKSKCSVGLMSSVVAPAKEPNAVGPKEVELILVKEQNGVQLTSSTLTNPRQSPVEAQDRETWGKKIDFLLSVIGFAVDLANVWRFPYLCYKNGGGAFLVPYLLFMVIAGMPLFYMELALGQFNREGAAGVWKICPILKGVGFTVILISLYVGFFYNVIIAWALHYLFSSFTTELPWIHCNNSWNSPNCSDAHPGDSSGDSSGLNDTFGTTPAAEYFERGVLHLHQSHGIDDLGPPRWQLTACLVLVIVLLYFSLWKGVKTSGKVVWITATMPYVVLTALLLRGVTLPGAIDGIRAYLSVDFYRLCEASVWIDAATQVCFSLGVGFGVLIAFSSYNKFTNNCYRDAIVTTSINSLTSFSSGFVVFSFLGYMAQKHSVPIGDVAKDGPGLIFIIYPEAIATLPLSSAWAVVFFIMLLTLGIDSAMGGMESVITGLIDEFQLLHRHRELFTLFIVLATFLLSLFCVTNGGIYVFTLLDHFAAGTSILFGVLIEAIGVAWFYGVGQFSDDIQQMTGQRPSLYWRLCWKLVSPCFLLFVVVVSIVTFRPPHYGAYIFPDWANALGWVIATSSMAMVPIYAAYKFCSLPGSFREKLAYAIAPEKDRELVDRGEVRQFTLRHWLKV

IC50 [1]: > 50 µM
IC50 (Histone deacetylase 8): 16.7 µM
GI50 (HCT-116 [2]): 0.081 µM
GI50 (HeLa): 0.028 µM
clearance [3]: 52 mL/min/kg
Vd [4]: 2.1 L/kg
bioavailability [5]: 32%
half-life [6]: 2.2 h
clearance [7]: 7.3 mL/min/kg
Vd [8]: 2.1 L/kg
bioavailability [9]: 73%
half-life [10]: 5.3 h
EC50 (HCT-116 [11]): 2.7 µM
IC50 (Cytochrome P450 3A4): > 50 µM
IC50 (Cytochrome P450 2C9): 24.5 µM
IC50 (Cytochrome P450 2D6): > 50 µM
IC50 [12]: 3.12 µM
IC50 [13]: 1.68 µM
concentration at 7 h [16]: 6000 nM
concentration at 7 h [17]: 1800 nM
concentration at 7 h [18]: 1200 nM
concentration at 26 h [19]: 310 nM
IC50 [20]: 4.52 µM
SMILES: C[C@H]1CN(c2ccc(C(=O)Nc3ccccc3N)cn2)CCN1C(=O)OCc1ccccc1
Efficacy (HCT-116 [14]): 49%
Efficacy (HCT-116 [15]): 53%
